The record followed here is ChEMBL document CHEMBL1124416, “5-(1-piperazinyl)-1H-1,2,4-triazol-3-amines as antihypertensive agents” (1989).

Assay [1] has as its system Rattus norvegicus. Briefly: The antihypertensive activity was assessed by measuring the mean arterial blood pressure in rats when administered at 30 mg/kg. Format: functional. The gist of the method: (§1)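 16-week-old male SH rats (Okamoto) were dosed by oral gavage in 3% starch in normal saline (2 mL/kg), plus an oral saline load of 25 mL/kg. They were redosed at 24 h without the saline load. MABP and HR were taken by direct femoral arterial puncture under local anesthesia 4 h after the second dose. HR was rounded to 10 bpm.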

Assay [2] has as its system Rattus norvegicus. Briefly: The antihypertensive activity was assessed by measuring the heart rate in rats when administered at 30 mg/kg. The class given is functional. The gist of the method:
as §1

Assay [3] is filed under the species Rattus norvegicus. The class given is functional, Artery. Particulars: dose 100 mg/kg; route oral.
Assay [4] relates to Rattus norvegicus. Briefly: The antihypertensive activity was assessed by measuring the mean arterial blood pressure in rats when administered at 50 mg/kg. The class given is functional. The procedure, abridged:
as §1

Assay [5] has as its system Rattus norvegicus. Briefly: The antihypertensive activity was assessed by measuring the heart rate in rats when administered at 10 mg/kg. The class given is functional. The gist of the method:
as §1

For assay [6], the system named is Rattus norvegicus. Briefly: Assessment of antihypertensive activity at 100 mg/kg administered perorally by measuring the heart rate in rats. Format: functional. Particulars: route oral.
Assay [7] concerns Rattus norvegicus. Briefly: The antihypertensive activity was assessed by measuring the heart rate in rats when administered at 50 mg/kg. Format: functional. The procedure, abridged: as §1
Assay [8] relates to Rattus norvegicus. Briefly: The antihypertensive activity was assessed by measuring the mean arterial blood pressure in rats when administered at 10 mg/kg. Format: functional. The gist of the method:
as §1

The subject of assay [9] is Rattus norvegicus. Briefly: Effect on the cardiovascular response to DMPP challenge was measured in conscious spontaneously hypertensive rats administered perorally at 50 mg/kg. Particulars: route oral. Format: functional, Heart.
Assay [10] relates to Rattus norvegicus. Description: Effect on the cardiovascular response to angiotensin II challenge was measured in conscious spontaneously hypertensive rats administered perorally at 8 mL/100 g. Format: functional, Heart.
Assay [11] has as its system Rattus norvegicus. Briefly: Effect on the cardiovascular response to epinephrine (1ug/kg, iv) challenge was measured in conscious spontaneously hypertensive rats administered perorally at 1 mL/100g. Format: functional, Heart. The gist of the method:
(§2)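 Male Okamoto-Aoki SHR, about 350 g, conscious, held supine with elastic tape; tail base locally anesthetized with 2% procaine sc. Control responses were recorded first. Vehicle (10 mL/kg) or compound was then given orally, and challenges were repeated 1 h later. Challenges were a 75° tilt for 30 s and iv agonists (epinephrine 1 or 2 μg/kg). Read-out was change in MABP (mmHg); paired Student's t test.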

In assay [12] the test system is Rattus norvegicus. Description: Effect on the cardiovascular response to angiotensin II challenge was measured in conscious spontaneously hypertensive rats administered perorally at 1 mL/100g. The class given is functional, Heart.
Assay [13] concerns Rattus norvegicus. Briefly: Effect on the cardiovascular response to tilt challenge was measured in conscious spontaneously hypertensive rats administered perorally at 50 mg/kg. Format: functional, Heart. To be noted: route oral. The procedure, abridged:
as §2

The test system of assay [14] is Rattus norvegicus. Briefly: Effect on the cardiovascular response to norepinephrine challenge was measured in conscious spontaneously hypertensive rats administered perorally at 1 mL/100g. Format: functional, Heart.
For assay [15], the system named is Rattus norvegicus. Description: Effect on the cardiovascular response to angiotensin II challenge was measured in conscious spontaneously hypertensive rats administered perorally at 50 mg/kg. Format: functional, Heart. Particulars: route oral.
Assay [16] concerns Rattus norvegicus. Description: The antihypertensive activity was assessed by measuring the heart rate in rats when administered at 25 mg/kg. Format: functional. The gist of the method: as §1
The subject of assay [17] is Rattus norvegicus. Description: Effect on the cardiovascular response to isoproterenol challenge was measured in conscious spontaneously hypertensive rats administered perorally at 8 mL/100 g. Format: functional, Heart.
Assay [18] concerns Rattus norvegicus. Briefly: Effect on the cardiovascular response to tilt challenge was measured in conscious spontaneously hypertensive rats administered perorally at 1 mL/100g. The class given is functional, Heart. The gist of the method:
as §2

Assay [19] has as its system Rattus norvegicus. Description: Effect on the cardiovascular response to norepinephrine challenge was measured in conscious spontaneously hypertensive rats administered perorally at 8 mL/100 g. The class given is functional, Heart.
Assay [20] has as its system Rattus norvegicus. Briefly: Effect on the cardiovascular response to norepinephrine challenge was measured in conscious spontaneously hypertensive rats administered perorally at 50 mg/kg. Format: functional, Heart. To be noted: route oral.
The test system of assay [21] is Rattus norvegicus. Description: Effect on the cardiovascular response to isoproterenol challenge was measured in conscious spontaneously hypertensive rats administered perorally at 1 mL/100g. Format: functional, Heart.
The test system of assay [22] is Rattus norvegicus. Briefly: Effect on the cardiovascular response to epinephrine (1ug/kg, iv) challenge was measured in conscious spontaneously hypertensive rats administered perorally at 50 mg/kg. The class given is functional, Heart. To be noted: route oral. The gist of the method:
as §2

For assay [23], the system named is Rattus norvegicus. Description: The antihypertensive activity was assessed by measuring the mean arterial blood pressure in rats when administered at 25 mg/kg. Format: functional. The gist of the method:
as §1

Assay [24] has as its system Rattus norvegicus. Briefly: Effect on the […] was measured in conscious spontaneously hypertensive rat administered perorally at 1 mL/100g. Format: functional, Heart.
Assay [25] relates to Rattus norvegicus. Description: Effect on the cardiovascular response to DMPP challenge was measured in conscious spontaneously hypertensive administered perorally rats at 1 mL/100g. The class given is functional, Heart.
The subject of assay [26] is Rattus norvegicus. Briefly: Effect on the cardiovascular response to tyramine challenge was measured in conscious spontaneously hypertensive rats administered perorally at 50 mg/kg. The class given is functional, Heart. Particulars: route oral.
In assay [27] the test system is Rattus norvegicus. Briefly: Effect on the cardiovascular response to isoproterenol challenge was measured in conscious spontaneously hypertensive rats administered perorally at 50 mg/kg. Format: functional, Heart. To be noted: route oral.
Assay [28] deals with Rattus norvegicus. Briefly: Effect on the cardiovascular response to epinephrine (2ug/kg, iv) challenge was measured in conscious spontaneously hypertensive rats administered perorally at 1 mL/100g. Format: functional, Heart. The procedure, abridged: as §2
Assay [29] concerns Rattus norvegicus. Description: Effect on the cardiovascular response to ACH challenge was measured in conscious spontaneously hypertensive rats administered perorally at 50 mg/kg. The class given is functional, Heart. To be noted: route oral.
In assay [30] the test system is Rattus norvegicus. Description: Effect on the cardiovascular response to epinephrine (2ug/kg, iv) challenge was measured in conscious spontaneously hypertensive rats administered perorally at 50 mg/kg. Format: functional, Heart. To be noted: route oral. The procedure, abridged:
as §2

Assay [31] relates to Rattus norvegicus. Description: Effect on the cardiovascular response to ACH challenge was measured in conscious spontaneously hypertensive rats administered perorally at 1 mL/100g. The class given is functional, Heart.
Assay [32] relates to Rattus norvegicus. Description: Effect on the cardiovascular response to ACH challenge was measured in conscious spontaneously hypertensive rats administered perorally at 8 mL/100 g. The class given is functional, Heart.
Assay [33] has as its system Rattus norvegicus. Briefly: Effect on the cardiovascular response to tyramine challenge was measured in conscious spontaneously hypertensive rats administered perorally at 8 mL/100 g. The class given is functional, Heart.
In assay [34] the test system is Rattus norvegicus. Description: The antihypertensive activity at 100 mg/kg administered perorally was assessed by measuring the mean arterial blood pressure (MABP) in rats. Format: functional. To be noted: route oral. The gist of the method: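 Male SH rats (Okamoto, 16 weeks old) got 100 mg/kg by oral gavage in 3% starch in normal saline (2 mL/kg), then an oral 25 mL/kg saline load. They were redosed at 24 h without the load. MABP and HR were taken by direct femoral arterial puncture under local anesthesia 4 h after the second dose, in one to three rats per compound. Active: one rat reduced to 116 mmHg, or a two-rat average reduced to 122 mmHg.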

On to `Nc1n[nH]c(N2CCN(Cc3ccco3)CC2)n1`, for which the MABP in the assay with Rattus norvegicus [1] was 115 mmHg; in the assay filed under Rattus norvegicus [3], 114 mmHg; in the assay with Rattus norvegicus [4] it was 102 mmHg; in the assay on Rattus norvegicus [8], 153 mmHg. For the same compound, the HR in the assay on Rattus norvegicus [2] amounted to 440 beats min-1; in the assay with Rattus norvegicus [5] it was 440 beats min-1; in the assay on Rattus norvegicus [6], 410 beats min-1; in the assay on Rattus norvegicus [7], 370 beats min-1.

On to `Nc1n[nH]c(N2CCN(CCc3ccccc3)CC2)n1`, for which the results for the MABP in the assay listed under Rattus norvegicus [3] and in the assay with Rattus norvegicus [8] were 77 mmHg and 142 mmHg, respectively. The HR with Rattus norvegicus [5] stood at 440 beats min-1; with Rattus norvegicus [6], 330 beats min-1.

As for `Nc1n[nH]c(N2CCN(Cc3cccc(Cl)c3)CC2)n1`, the MABP in the assay on Rattus norvegicus [9] amounted to 30.3 delta mmHg; in the assay on Rattus norvegicus [10], 55 delta mmHg; with Rattus norvegicus [11], 28.8 delta mmHg; in the assay with Rattus norvegicus [12], 49 delta mmHg; in the assay on Rattus norvegicus [13], 9.3 delta mmHg; in the assay with Rattus norvegicus [14] it was 45.8 delta mmHg. Also, the MABP in the assay on Rattus norvegicus [15] is reported as 70.2 delta mmHg; in the assay on Rattus norvegicus [17] it was -49.8 delta mmHg; in the assay on Rattus norvegicus [18] it was 17.3 delta mmHg; in the assay with Rattus norvegicus [19], 47.8 delta mmHg; with Rattus norvegicus [20], 63 delta mmHg; in the assay with Rattus norvegicus [21] it was -38.5 delta mmHg. Moreover, the MABP with Rattus norvegicus [22] worked out at 29 delta mmHg; in the assay with Rattus norvegicus [23], 132 mmHg; in the assay on Rattus norvegicus [24] it was 34.5 delta mmHg; in the assay on Rattus norvegicus [25] it was 52.5 delta mmHg; in the assay filed under Rattus norvegicus [3], 89 mmHg; in the assay on Rattus norvegicus [26], 34.8 delta mmHg. Also, the MABP in the assay with Rattus norvegicus [27] is -46.7 delta mmHg; in the assay with Rattus norvegicus [28], 37.3 delta mmHg; with Rattus norvegicus [4], 113 mmHg; in the assay with Rattus norvegicus [29] it was -47 delta mmHg; in the assay on Rattus norvegicus [30] it was 50.7 delta mmHg; in the assay with Rattus norvegicus [31], -54.5 delta mmHg. Moreover, the MABP in the assay with Rattus norvegicus [32] is -68.5 delta mmHg; with Rattus norvegicus [33], 35.3 delta mmHg. The HR in the assay on Rattus norvegicus [16] is 440 beats min-1; in the assay on Rattus norvegicus [6] it was 300 beats min-1; in the assay on Rattus norvegicus [7] it was 440 beats min-1.

For the compound `Nc1n[nH]c(N2CCN(Cc3ccccc3)CC2)n1`, the MABP worked out at 102 mmHg in the assay filed under Rattus norvegicus [3] and 118 mmHg in the assay on Rattus norvegicus [8]. Besides, the HR is given as 400 beats min-1 in the assay with Rattus norvegicus [5] and 360 beats min-1 with Rattus norvegicus [6].

Consider `CN1CCN(c2n[nH]c(N)n2)CC1`, for which the HR with Rattus norvegicus [34] was found to be 400 beats min-1; in the assay on Rattus norvegicus [7], 440 beats min-1. Also, the MABP in the assay listed under Rattus norvegicus [3] is recorded as 116 mmHg; in the assay with Rattus norvegicus [4], 133 mmHg.
